Source: article PMC9086222 (RSC Advances, 2018)
Where two headings read alike, the source gives them in different places.

Legend:
[1] = cited from earlier work
[2] = tested on: Caco-2 cell monolayers; experiment: Dioxin transport and cellular association in dynamic gut-on-a-chip model; format: in vitro ADME, human; details: 24 h; for Mass balance (sum of AP, BL compartments and cellular fraction): Chip, 0.2 ng/mL each congener, n = 3
How it was run: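 Caco-2 seeded at 75 000 cells per cm2 on a porous polyester membrane clamped between glass slides. Cells attached 72 h without flow, then both sides were perfused 7 days at 25 μL h−1 with 10 mM-bicarbonate DMEM+ at 37 °C. Apical medium then carried 17 congeners (0.2 ng mL−1 each, 1% DMSO) for 24 h. Compartment eluents, hexane rinses and trypsinised, freeze–thaw-lysed cells were analysed by GC-HRMS.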

[3] = tested on: Caco-2 cell monolayers; experiment: Dioxin transport and cellular association in static Transwell model; format: in vitro ADME, human; details: 24 h; for Mass balance (sum of AP, BL compartments and cellular fraction): Transwell, 0.2 ng/mL mixture, n = 3
How it was run: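 Caco-2 seeded at 40 000 cells per cm2 on 12-well polyester Transwell inserts (0.4 μm pores, 1.12 cm2) in DMEM+, with medium changed every other day for 21 days. Apical side received DMEM+ with 0.2 ng mL−1 dioxin mixture (1% DMSO); basolateral side received plain DMEM+; exposure 24 h. Both compartments' medium, hexane rinses and trypsinised, freeze–thaw-lysed cells were analysed by GC-HRMS.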

[4] = predicted; octanol/water; cited from earlier work
[5] = tested on: Caco-2 cell monolayer; details: 24 h; 2.5 nM 2,3,7,8-TCDD; cited from earlier work
[6] = tested on: Caco-2 cells; details: 90 minutes exposure to 3.4 × 10^−2 μCi mL^−1 U-14C-TCDD; cited from earlier work
[7] = dynamic model (chip), 0.2 ng/mL
[8] = static model (Transwell), 0.2 ng/mL

Row | SMILES | Mass balance (sum of AP, BL compartments and cellular fraction) [2] | Mass balance (sum of AP, BL compartments and cellular fraction) [3] | log P [4] | also measured
1 | Clc1cc(Cl)c(-c2cc(Cl)c(Cl)c(Cl)c2Cl)cc1Cl [#180] |  |  |  | log P [1]: > 5
2 | Clc1ccc(-c2cc(Cl)c(Cl)cc2Cl)cc1Cl [#118] |  |  |  | log P [1]: > 5
3 | Clc1cc2c(c(Cl)c1Cl)Oc1cc(Cl)c(Cl)c(Cl)c1O2 [1,2,3,6,7,8-HxCDD] | 92 ± 5% | 92 ± 1% | 7.4 | 
4 | Clc1cc2c(c(Cl)c1Cl)Oc1c(Cl)c(Cl)c(Cl)c(Cl)c1O2 [1,2,3,4,6,7,8-HpCDD] | 97 ± 7% | 83 ± 2% |  | 
5 | Clc1cc2c(oc3c(Cl)c(Cl)c(Cl)c(Cl)c32)c(Cl)c1Cl [1,2,3,4,6,7,8-HpCDF] | 97 ± 5% | 93 ± 1% | 7.9 | 
6 | Clc1cc2oc3c(Cl)c(Cl)c(Cl)c(Cl)c3c2c(Cl)c1Cl [1,2,3,4,7,8,9-HpCDF] | 97 ± 7% | 83 ± 2% |  | 
7 | Clc1cc2c(c(Cl)c1Cl)Oc1c(cc(Cl)c(Cl)c1Cl)O2 [1,2,3,7,8,9-HxCDD] | 93 ± 5% | 93 ± 1% | 7.4 | Relative amount in the cellular fraction (of total exposure) [2, 7]: 33%; Relative amount in the cellular fraction (of total exposure) [3, 8]: 22.5%
8 | Clc1cc(Cl)c(-c2cc(Cl)c(Cl)cc2Cl)cc1Cl [#153] |  |  |  | log P [1]: > 5
9 | Clc1cc2oc3c(Cl)c(Cl)c(Cl)c(Cl)c3c2cc1Cl [1,2,3,4,7,8-HxCDF] | 97 ± 7% | 85 ± 2% | 6.9 | 
10 | Clc1cc2c(oc3cc(Cl)c(Cl)c(Cl)c32)c(Cl)c1Cl [1,2,3,6,7,8-HxCDF] | 94 ± 5% | 93 ± 1% | 6.9 | 
11 | Clc1cc2c(cc1Cl)Oc1cc(Cl)c(Cl)cc1O2 [2,3,7,8-TCDD, 2,3,7,8-tetrachlorodibenzo-p-dioxin] | 85 ± 5% | 81 ± 2% |  | Relative amount in the cellular fraction (of total exposure) [2, 7]: ~56%; Transport across the monolayer (basal side compared to total exposed amount) [2, 7]: 3%; Relative amount in the cellular fraction (of total exposure) [3, 8]: approximately 39%; Transport across the monolayer (basal side compared to total exposed amount) [3, 8]: 3%; Transported across the Caco-2 cell monolayer [5]: 15%; Apical concentration transported to the basal compartment [6]: less than 1.5%; Steady-state cellular association [6]: approximately 13%
12 | Clc1cc2c(oc3c(Cl)c(Cl)c(Cl)cc32)c(Cl)c1Cl [2,3,4,6,7,8-HxCDF] | 97 ± 7% | 87 ± 2% | 7.1 | 
13 | Clc1cc2oc3cc(Cl)c(Cl)c(Cl)c3c2c(Cl)c1Cl [1,2,3,7,8,9-HxCDF] | 91 ± 6% | 84 ± 2% | 7.4 | 
14 | Clc1ccc(Cl)c(-c2cc(Cl)ccc2Cl)c1 [PCB#52] |  |  |  | log P [1]: > 5
